These results are taken from ChEMBL document CHEMBL3526056, “Characterization of in vitro glucuronidation clearance of a range of drugs in human kidney microsomes: comparison with liver and intestinal glucuronidation and impact of albumin” (Drug Metab Dispos, 2012).

Broadly, the clearance is the volume of plasma or blood freed of the substance per unit of time. By fraction unbound is commonly meant free concentration divided by total concentration.

Data set [1] addresses T1, UDP-glucuronosyltransferase 1A9 (Homo sapiens, UniProt O60656).
T1 sequence (O60656 whole entry): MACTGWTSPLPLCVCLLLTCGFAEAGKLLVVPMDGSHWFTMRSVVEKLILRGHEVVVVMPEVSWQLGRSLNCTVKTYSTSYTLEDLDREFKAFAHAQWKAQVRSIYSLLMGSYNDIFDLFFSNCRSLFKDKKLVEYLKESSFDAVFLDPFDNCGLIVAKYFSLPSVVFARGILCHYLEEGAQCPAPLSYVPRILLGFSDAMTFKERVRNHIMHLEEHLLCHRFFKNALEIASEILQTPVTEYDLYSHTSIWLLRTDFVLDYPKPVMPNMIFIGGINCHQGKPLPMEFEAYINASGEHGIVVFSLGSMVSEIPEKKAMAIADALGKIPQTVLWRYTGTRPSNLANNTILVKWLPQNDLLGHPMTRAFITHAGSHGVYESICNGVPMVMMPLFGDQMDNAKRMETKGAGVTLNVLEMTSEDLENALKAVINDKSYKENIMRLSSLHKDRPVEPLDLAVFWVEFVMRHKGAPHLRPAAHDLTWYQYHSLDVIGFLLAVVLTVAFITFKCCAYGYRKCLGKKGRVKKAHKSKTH
The experiment in a line: Drug metabolism in human kidney microsomes assessed as UGT1A9-mediated unbound intrinsic glucuronidation clearance at 1 uM after 30 to 60 mins by LC-MS/MS analysis in presence of 1% bovine serum albumin. Format: ADME.

Data set [2] addresses T1, UDP-glucuronosyltransferase 1A9. As to the kind of experiment: Ratio of UGT1A9-mediated unbound intrinsic glucuronidation clearance in human kidney microsomes to UGT1A9-mediated unbound intrinsic glucuronidation clearance in human liver microsomes at 1 uM in presence of 1% bovine serum albumin. It is filed as ADME. In short, it runs like this: (§1)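 Unbound intrinsic clearance measured by substrate depletion in kidney and liver microsomes (1 μM drug, 0.1 M phosphate pH 7.1, 5 mM cofactor, 37°C, LC-MS/MS), without or with 1% BSA. Values scaled per g tissue; ratio taken as mean scaled kidney over mean scaled liver value.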

Data set [3] shares this target. The experiment in a line: Ratio of UGT1A9-mediated unbound intrinsic glucuronidation clearance in human intestinal microsomes to UGT1A9-mediated unbound intrinsic glucuronidation clearance in human liver microsomes at 1 uM in presence of 1% bovine serum albumin. Format: ADME. On the technique in general: Liver microsomes are vesicles of endoplasmic reticulum, rich in cytochrome P450 enzymes.

The target is the same in data set [4]. As to the kind of experiment: Ratio of UGT1A9-mediated unbound intrinsic glucuronidation clearance in human kidney microsomes to UGT1A9-mediated unbound intrinsic glucuronidation clearance in human intestinal microsomes at 1 uM in presence of 1% bovine serum albumin. It is filed as ADME.
Data set [5] in a line: Clearance in iv dosed human. It is filed as ADME, organism-based. Conditions: in vivo.
Data set [6] can be described thus: Renal clearance in human. Format: ADME, organism-based, Kidney. Conditions: in vivo.
Data set [7] can be described thus: Fraction unbound in human plasma.
A short description of data set [8]: Ratio of drug level blood to plasma in human. It is filed as ADME. To be noted: blood and plasma.
Data set [9] has as its system Liver microsome. As to the kind of experiment: Fraction metabolized glucuronidation in human liver microsomes in presence of UDP-glucuronosyltransferase. Format: ADME.
For data set [10], the system named is Liver microsome. As to the kind of experiment: Fraction metabolized glucuronidation in human liver microsomes in presence of UDP-glucuronosyltransferase and bovine serum albumin. Format: ADME.
Data set [11] can be described thus: Glucuronidation clearance in human liver microsomes. It is filed as ADME.
The nature of data set [12]: Glucuronidation clearance in human liver microsomes in presence of bovine serum albumin. Format: ADME.
The nature of data set [13]: Fraction unbound in human liver microsomes at 1 uM after 30 to 60 mins by LC-MS/MS analysis. It is filed as ADME.
A short description of data set [14]: Fraction unbound in human kidney microsomes at 1 uM after 30 to 60 mins by LC-MS/MS analysis. It is filed as ADME.
Data set [15] can be described thus: Fraction unbound in human intestinal microsomes at 1 uM after 30 to 60 mins by LC-MS/MS analysis. Format: ADME, Intestine, Microsome.
A short description of data set [16]: Fraction unbound in human liver microsomes at 1 uM after 30 to 60 mins by LC-MS/MS analysis in presence of 1% bovine serum albumin. It is filed as ADME. To be noted: liver microsomes.
The subject of data set [17] is Liver microsome. The experiment in a line: Unbound intrinsic glucuronidation clearance in human liver microsomes at 1 uM after 30 to 60 mins by LC-MS/MS analysis in presence of UDP-glucuronosyltransferase. Format: ADME. In short, it runs like this: (§2)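 Alamethicin-activated pooled microsomes (HLM 150 donors; HKM 8; HIM 18). Drug at 1 μM final, preincubated 5 min at 37°C in 0.1 M phosphate pH 7.1 with 3.45 mM MgCl2, 1.15 mM EDTA, 115 μM saccharic acid lactone. Started with […] cofactor (5 mM final), 30–60 min. Cofactor-free controls. Parent depletion by LC-MS/MS, single-exponential k. Corrected by HLM-dialysis fu,inc. Duplicates; n=3 (HIM n=1).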

In data set [18] the test system is Liver microsome. As to the kind of experiment: Unbound intrinsic glucuronidation clearance in human liver microsomes at 1 uM after 30 to 60 mins by LC-MS/MS analysis in presence of UDP-glucuronosyltransferase and 1% bovine serum albumin. Format: ADME.
Data set [19] in a line: Unbound intrinsic glucuronidation clearance in human kidney microsomes at 1 uM after 30 to 60 mins by LC-MS/MS analysis in presence of UDP-glucuronosyltransferase. Format: ADME, microsome. In short, it runs like this:
as §2

Data set [20] is described as follows: Drug metabolism in human intestinal microsomes assessed as UGT1A8/2B7-mediated unbound intrinsic glucuronidation clearance at 1 uM after 30 to 60 mins by LC-MS/MS analysis in presence of 2% bovine serum albumin. Format: ADME, Intestine.
In data set [21] the target is T1, UDP-glucuronosyltransferase 1A9. As to the kind of experiment: Drug metabolism in human intestinal microsomes assessed as UGT1A9-mediated unbound intrinsic glucuronidation clearance at 1 uM after 30 to 60 mins by LC-MS/MS analysis. It is filed as ADME, Intestine.
The target is the same in data set [22]. As to the kind of experiment: Ratio of UGT1A9-mediated unbound intrinsic glucuronidation clearance in human kidney microsomes to UGT1A9-mediated unbound intrinsic glucuronidation clearance in human liver microsomes at 1 uM. It is filed as ADME. In short, it runs like this: as §1
Data set [23] is described as follows: Unbound intrinsic glucuronidation clearance in human kidney microsomes at 1 uM after 30 to 60 mins by LC-MS/MS analysis in presence of UDP-glucuronosyltransferase and 1% bovine serum albumin. Format: ADME, microsome.
The nature of data set [24]: Unbound intrinsic glucuronidation clearance in human intestinal microsomes at 1 uM after 30 to 60 mins by LC-MS/MS analysis in presence of UDP-glucuronosyltransferase. It is filed as ADME, Intestine, Microsome. In a few lines:
as §2

Data set [25] can be described thus: Unbound intrinsic glucuronidation clearance in human intestinal microsomes at 1 uM after 30 to 60 mins by LC-MS/MS analysis in presence of UDP-glucuronosyltransferase and 1% bovine serum albumin. It is filed as ADME, Intestine, Microsome.
A short description of data set [26]: Ratio of unbound intrinsic glucuronidation clearance in human kidney microsomes in presence of 1% bovine serum albumin to unbound intrinsic glucuronidation clearance in human kidney microsomes in absence of bovine serum albumin. It is filed as ADME, microsome. In short, it runs like this: (§3)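 Unbound intrinsic glucuronidation clearance measured by parent-drug depletion in intestinal or kidney microsomes, once with 1% BSA and once without, under otherwise matched conditions (1 μM drug, pH 7.1 phosphate, 5 mM cofactor, 37°C). Each value was corrected for fu,inc. The ratio is the mean clearance with BSA over the mean without.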

A short description of data set [27]: Ratio of unbound intrinsic glucuronidation clearance in human intestinal microsomes in presence of 1% bovine serum albumin to unbound intrinsic glucuronidation clearance in human intestinal microsomes in absence of bovine serum albumin. It is filed as ADME, Intestine, Microsome. In a few lines: as §3
Data set [28] has as its target T1, UDP-glucuronosyltransferase 1A9. The experiment in a line: Drug metabolism in human liver microsomes assessed as UGT1A9-mediated unbound intrinsic glucuronidation clearance at 1 uM after 30 to 60 mins by LC-MS/MS analysis. It is filed as ADME.
Data set [29] shares this target. As to the kind of experiment: Drug metabolism in human kidney microsomes assessed as UGT1A9-mediated unbound intrinsic glucuronidation clearance at 1 uM after 30 to 60 mins by LC-MS/MS analysis. It is filed as ADME.
For data set [30] the target is unchanged. As to the kind of experiment: Ratio of UGT1A9-mediated unbound intrinsic glucuronidation clearance in human intestinal microsomes to UGT1A9-mediated unbound intrinsic glucuronidation clearance in human liver microsomes at 1 uM. It is filed as ADME.
Data set [31] has the same target. The experiment in a line: Ratio of UGT1A9-mediated unbound intrinsic glucuronidation clearance in human kidney microsomes to UGT1A9-mediated unbound intrinsic glucuronidation clearance in human intestinal microsomes at 1 uM. Format: ADME.
Data set [32] shares this target. As to the kind of experiment: Drug metabolism in human liver microsomes assessed as UGT1A9-mediated unbound intrinsic glucuronidation clearance at 1 uM after 30 to 60 mins by LC-MS/MS analysis in presence of 1% bovine serum albumin. It is filed as ADME.
Data set [33] can be described thus: Fraction unbound in human liver microsomes at 5 uM after 30 to 60 mins by LC-MS/MS analysis.
Data set [34] is described as follows: Fraction unbound in human kidney microsomes at 5 uM after 30 to 60 mins by LC-MS/MS analysis.
Data set [35] can be described thus: Fraction unbound in human intestinal microsomes at 5 uM after 30 to 60 mins by LC-MS/MS analysis.
A short description of data set [36]: Fraction unbound in human kidney microsomes at 5 uM after 30 to 60 mins by LC-MS/MS analysis in presence of 2% bovine serum albumin.
The test system of data set [37] is Liver microsome. As to the kind of experiment: Ratio of unbound intrinsic glucuronidation clearance in human liver microsomes in presence of 2% bovine serum albumin to unbound intrinsic glucuronidation clearance in human liver microsomes in absence of bovine serum albumin. It is filed as ADME. In a few lines:
(§4)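 Ratios of mean scaled unbound CLint,UGT (per g tissue) between tissues, or between with and without BSA. Microsomal depletion assays at 1 μM, or 5 μM for propofol, in pH 7.1 phosphate at 37°C, read by LC-MS/MS. Kidney and liver n = 3, intestine n = 1, each in duplicate.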

Data set [38] is described as follows: Ratio of unbound intrinsic glucuronidation clearance in human kidney microsomes in presence of 2% bovine serum albumin to unbound intrinsic glucuronidation clearance in human kidney microsomes in absence of bovine serum albumin. Format: ADME, microsome. In short, it runs like this:
as §4

The nature of data set [39]: Ratio of unbound intrinsic glucuronidation clearance in human intestinal microsomes in presence of 2% bovine serum albumin to unbound intrinsic glucuronidation clearance in human intestinal microsomes in absence of bovine serum albumin. Format: ADME, Intestine, Microsome. In a few lines: as §4

Regarding `COc1c(C)c2c(c(O)c1C/C=C(\C)CCC(=O)O)C(=O)OC2` [MYCOPHENOLIC ACID], the CL free turned out to be 17.6 mL/min/g in data set [1]; 78.2 µL/min/mg in [17]; 233 µL/min/mg in data set [18]; 293 µL/min/mg in data set [19]; 0.292 mL/min/g in [20]; 0.244 mL/min/g in data set [21]. For the same compound, the CL free was 1370 µL/min/mg in [23]; 11.8 µL/min/mg in [24]; 57.8 µL/min/mg in [25]; 3.13 mL/min/g in data set [28]; 3.75 mL/min/g in data set [29]; 9.32 mL/min/g in data set [32]. For the same compound, the Ratio in data set [2] is on record as 1.89; in [3] it was 0.128; in [4] it was 14.8; in [22], 1.2; in data set [26] it was 4.9; in data set [27], 4.7. Further, the Ratio in data set [30] is recorded as 0.078; in data set [31] it was 15.4. Further, the clearance in data set [5] worked out at 2.49 mL/min/kg. The compound further returned a CL renal in data set [6] of 0.01 mL/min/kg. The fraction unbound in data set [7] came out at 0.01. Moreover, the blood plasma ratio in data set [8] came to 0.6. Also, the Drug metabolism in data set [9] and in data set [10] was 0.95 throughout. For the same compound, the CLhep predicted in [11] and in [12] was 3.97 mL/min/kg throughout. Further, the fraction unbound at 1 µM worked out at 0.83 in [13], 0.91 in data set [14], 0.71 in [15] and 0.18 in data set [16].

In turn, `CC(C)c1cccc(C(C)C)c1O` [PROPOFOL] returned a clearance in data set [5] of 27.7 mL/min/kg. In addition, in data set [7], the fraction unbound is 0.015. Also, in data set [8], the blood plasma ratio turned out to be 0.88. The figures for the Drug metabolism in [9] and in [10] were 0.14 and 0.53, respectively. For the same compound, the CLhep predicted was 3.88 mL/min/kg in [11] and 14.7 mL/min/kg in data set [12]. Also, the fraction unbound at 5 µM in data set [33] worked out at 0.69; in data set [34], 0.69; in [35] it was 0.69; in data set [36], 0.25. For the same compound, the Ratio in [37], in data set [38] and in [39] was 1.6 throughout.
